Columns and labels:
[1] = MDCK A-B passive permeability; type: in vitro ADME, canine; conditions: dog
How it was run: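 MDCKII cells seeded at 60 000 cells/cm² on 1 µm pore transwell inserts and used on day 4. Test compound at 1 µM in HBSS added to donor, with 0.1% BSA in receiver. Donor sampled at 0 min; donor and receiver sampled at 90 min, 37°C, analysed by LC‐MS/MS. Papp = (dQ/dt)/(A×C0). Monolayer integrity confirmed by lucifer yellow A‐B <2%; recovery >70%.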

[2] = NHP CSF-to-plasma Kp,uu experiment; type: in vivo, cynomolgus monkeys; conditions: cynomolgus, cynomolgus monkey, intravenous
How it was run: (§1)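 Cynomolgus monkeys (six total) received a three‐compound cassette in 10% captisol in sterile water as a 15 min IV infusion via saphenous or cephalic vein. Plasma (vena cava, K₂EDTA), lumbar CSF after euthanasia, and excised brain were taken from 2 animals per time point at about 17, 30 and 60 min after infusion start. Samples were quantified by LC‐MS/MS after protein precipitation, and Kp,uu was calculated from unbound concentrations.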

[3] = NHP brain-to-plasma and CSF-to-plasma Kp,uu time course experiment; type: in vivo, cynomolgus monkeys; conditions: IV infusion for 15 min
How it was run: as §1

NHP brain tissue binding = type: in vitro ADME; conditions: monkey, brain homogenate
How it was run: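 Brain was homogenized in PBS at 1:3 (w:v) and dialysed against PBS in a rapid equilibrium dialysis device for 18 h at 37°C, 5% CO₂, shaking at 150 rpm. Samples were matrix‐matched, precipitated with acetonitrile containing internal standard, and analysed by LC‐MS/MS. fu = receiver/donor peak‐area ratio, corrected for dilution factor 4.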

[4] = biological target: T1, breast cancer resistance protein (BCRP) (Homo sapiens, UniProt Q9UNQ0); experiment: BCRP transwell efflux ratio; type: in vitro ADME; conditions: B_A Papp (n = 3) / A_B Papp (n = 3)
T1 sequence (Q9UNQ0 1-655): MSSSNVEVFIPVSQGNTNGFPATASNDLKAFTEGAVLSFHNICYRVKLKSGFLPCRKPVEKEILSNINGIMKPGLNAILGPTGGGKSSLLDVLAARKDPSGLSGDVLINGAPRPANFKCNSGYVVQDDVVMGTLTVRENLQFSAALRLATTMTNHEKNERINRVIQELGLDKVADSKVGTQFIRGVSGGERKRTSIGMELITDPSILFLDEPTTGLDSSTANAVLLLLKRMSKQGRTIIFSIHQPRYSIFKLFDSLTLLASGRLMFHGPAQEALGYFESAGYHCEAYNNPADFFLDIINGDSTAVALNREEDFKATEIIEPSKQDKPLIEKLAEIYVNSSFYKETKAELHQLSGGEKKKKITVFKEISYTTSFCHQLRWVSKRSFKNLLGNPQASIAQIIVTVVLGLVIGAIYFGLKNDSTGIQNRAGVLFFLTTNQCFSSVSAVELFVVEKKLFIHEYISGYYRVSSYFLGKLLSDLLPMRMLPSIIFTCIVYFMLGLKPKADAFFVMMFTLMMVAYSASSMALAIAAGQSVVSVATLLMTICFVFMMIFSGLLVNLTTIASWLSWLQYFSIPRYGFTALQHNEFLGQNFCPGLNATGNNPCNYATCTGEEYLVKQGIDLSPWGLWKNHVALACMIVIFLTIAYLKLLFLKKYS

MDR1 = MDR1 (Homo sapiens, UniProt P08183); experiment: NIH MDR1-MDCKI transwell efflux assay; type: in vitro ADME
Sequence of MDR1 (P08183 whole entry): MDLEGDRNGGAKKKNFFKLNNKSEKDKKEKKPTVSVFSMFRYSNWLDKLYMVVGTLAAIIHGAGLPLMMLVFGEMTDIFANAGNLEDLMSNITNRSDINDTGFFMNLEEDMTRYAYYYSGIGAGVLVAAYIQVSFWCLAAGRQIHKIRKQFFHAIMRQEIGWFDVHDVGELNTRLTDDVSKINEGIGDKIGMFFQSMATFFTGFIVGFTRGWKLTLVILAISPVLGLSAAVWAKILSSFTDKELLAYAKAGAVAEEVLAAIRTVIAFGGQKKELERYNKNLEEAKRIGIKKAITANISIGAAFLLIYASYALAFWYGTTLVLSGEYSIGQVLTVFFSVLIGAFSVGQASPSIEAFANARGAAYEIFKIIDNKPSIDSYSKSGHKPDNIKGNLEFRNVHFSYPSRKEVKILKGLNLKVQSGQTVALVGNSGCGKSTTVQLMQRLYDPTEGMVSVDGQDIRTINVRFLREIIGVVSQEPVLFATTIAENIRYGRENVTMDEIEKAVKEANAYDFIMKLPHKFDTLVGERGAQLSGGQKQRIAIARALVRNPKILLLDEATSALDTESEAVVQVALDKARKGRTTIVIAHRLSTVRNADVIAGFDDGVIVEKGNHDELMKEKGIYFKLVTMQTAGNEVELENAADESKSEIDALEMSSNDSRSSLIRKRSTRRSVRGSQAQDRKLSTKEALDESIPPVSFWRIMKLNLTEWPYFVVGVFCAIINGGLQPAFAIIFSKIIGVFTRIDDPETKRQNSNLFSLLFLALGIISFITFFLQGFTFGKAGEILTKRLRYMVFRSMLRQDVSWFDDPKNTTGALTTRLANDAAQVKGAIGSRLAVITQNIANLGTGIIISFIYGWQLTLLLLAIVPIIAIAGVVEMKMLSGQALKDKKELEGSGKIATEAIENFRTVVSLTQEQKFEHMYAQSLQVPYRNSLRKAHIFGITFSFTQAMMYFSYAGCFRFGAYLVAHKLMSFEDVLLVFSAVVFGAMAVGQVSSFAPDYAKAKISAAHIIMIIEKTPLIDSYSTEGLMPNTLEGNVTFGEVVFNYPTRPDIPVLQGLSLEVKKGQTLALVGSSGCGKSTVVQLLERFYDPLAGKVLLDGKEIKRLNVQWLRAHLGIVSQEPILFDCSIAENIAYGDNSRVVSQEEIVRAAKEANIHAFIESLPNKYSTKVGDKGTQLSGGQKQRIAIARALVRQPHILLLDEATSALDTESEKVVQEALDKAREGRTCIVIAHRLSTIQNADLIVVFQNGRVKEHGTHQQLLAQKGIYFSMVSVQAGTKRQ

[5] = NHP brain-to-plasma Kp,uu experiment; type: in vivo, cynomolgus monkeys; conditions: cynomolgus, cynomolgus monkey, intravenous
How it was run: as §1

Row | Papp A→B at 90 min, 1 µM [1] [×10⁻⁶ cm/s] | Kp uu at 1 h [2] | Time for unbound brain concentration to reach equilibrium with unbound plasma concentration [3] [min] | Time for lumbar CSF to equilibrate with plasma ([3]; lumbar CSF) | fraction unbound at 18 h (NHP brain tissue binding) | BCRP ER [4] | efflux ratio at 90 min, 1 µM (MDR1; human, MDCK-MDR1) | Kp uu [5] | ER in NIH MDR1 assay relative to current MDR1 assay (MDR1; NIH MDR1-MDCKI vs internal MDR1-MDCKII) | Structure (SMILES) | MDR1/BCRP substrate classification (MDR1; ER of 3 as cutoff to classify substrates)
1 | 32.8 ± 9 | 1 | ≤ 15 | ~ 1 h | ~1 | 0.9 | 1 | 0.96 |  | Cc1cc(=O)n(-c2ccccc2)n1C [Antipyrine] | no MDR1/BCRP efflux transporter interactions
2 |  |  |  |  |  |  |  |  | more than 10 fold | C=C[C@H]1C[N@@]2CC[C@H]1C[C@@H]2[C@@H](O)c1ccnc2ccc(OC)cc12 [quinidine] | 
